Assay results published in ChEMBL document CHEMBL2440054, “Largazole Arrests Cell Cycle at G1 Phase and Triggers Proteasomal Degradation of E2F1 in Lung Cancer Cells” (ACS Med Chem Lett, 2013).
The source made the active and inactive calls. The calls are words filed in the database; no cut-off is given here.

Tests used:
[1] = system: A549; experiment: Downregulation of E2F1 protein expression in human A549 cells after 12 hrs by Western blotting analysis; format: functional, cell-based
Method in brief: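 A549 cells treated with 0.1 μM largazole over a time course, or with a range of concentrations for 12 h. Lysates Western blotted for E2F1.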

[2] = system: A549; experiment: Upregulation of p21 protein expression in human A549 cells at 0.1 uM after 6 hrs by Western blotting analysis; format: functional, cell-based
Method in brief: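 A549 cells exposed to 0.1 μM over a time course, then lysed and Western blotted for G1 regulators including p21 and p27.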

[3] = biological target: Transcription factor E2F1 (Homo sapiens) (UniProt Q01094); experiment: Induction of E2F1 translocation from nucleus to cytoplasm in human A549 cells at 0.1 uM after 12 to 24 hrs by DAPI staining-based immunofluorescence analysis; format: cell-based
Method in brief: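 A549 cells given 0.1 μM largazole for 12 to 24 h. Immunofluorescence with anti-E2F1 antibody, nuclei counterstained with DAPI.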

[4] = system: NCI-H460; experiment: Growth inhibition of human NCI-H460 cells at 0.1 uM after 24 to 48 hrs by trypan blue exclusion assay; format: functional, cell-based
Method in brief: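 Cells treated with largazole for indicated times. Viability evaluated by trypan blue exclusion.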

[5] = system: A549; experiment: Induction of apoptosis in human A549 cells assessed as downregulation of pro-caspase-9 protein expression at 0.1 uM after 48 hrs by Western blotting analysis; format: functional, cell-based
Method in brief: (§1)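 A549 cells given largazole 0.1 μM for indicated times, lysed, and Western blotted for pro-/cleaved caspase-9, caspase-8, pro-/active caspase-3 and PARP.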

[6] = biological target: T1, Retinoblastoma-associated protein (Homo sapiens) (UniProt P06400); experiment: Dephosphorylation of Rb in human A549 cells at 0.1 uM after 6 to 12 hrs by Western blotting analysis; format: cell-based
T1 sequence (whole entry): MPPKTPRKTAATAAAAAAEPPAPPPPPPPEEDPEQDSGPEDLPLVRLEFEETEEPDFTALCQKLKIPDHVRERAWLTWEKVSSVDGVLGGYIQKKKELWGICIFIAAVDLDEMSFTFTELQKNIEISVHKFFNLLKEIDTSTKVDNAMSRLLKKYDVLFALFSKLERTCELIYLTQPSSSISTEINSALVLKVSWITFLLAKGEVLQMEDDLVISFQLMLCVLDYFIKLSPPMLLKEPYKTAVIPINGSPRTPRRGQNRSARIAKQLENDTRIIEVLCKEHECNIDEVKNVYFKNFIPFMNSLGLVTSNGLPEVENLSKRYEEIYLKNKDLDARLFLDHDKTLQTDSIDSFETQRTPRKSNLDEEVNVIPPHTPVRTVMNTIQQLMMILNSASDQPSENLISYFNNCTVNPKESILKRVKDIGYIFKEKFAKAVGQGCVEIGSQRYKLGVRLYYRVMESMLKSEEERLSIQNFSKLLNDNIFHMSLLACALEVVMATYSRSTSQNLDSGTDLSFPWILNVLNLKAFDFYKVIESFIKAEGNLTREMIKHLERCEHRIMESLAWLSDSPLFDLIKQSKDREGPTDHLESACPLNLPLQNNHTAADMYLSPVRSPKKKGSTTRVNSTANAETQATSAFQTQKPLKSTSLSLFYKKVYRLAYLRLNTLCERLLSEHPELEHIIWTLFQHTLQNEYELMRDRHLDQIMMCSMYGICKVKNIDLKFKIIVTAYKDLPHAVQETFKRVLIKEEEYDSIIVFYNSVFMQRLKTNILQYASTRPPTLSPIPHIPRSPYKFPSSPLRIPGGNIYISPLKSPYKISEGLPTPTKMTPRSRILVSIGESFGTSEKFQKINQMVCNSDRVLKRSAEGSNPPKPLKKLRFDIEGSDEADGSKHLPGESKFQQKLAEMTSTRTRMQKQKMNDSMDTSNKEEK

[7] = system: A549; experiment: Induction of apoptosis in human A549 cells assessed as decrease in pro-caspase-3 level at 0.1 uM after 48 hrs by Western blotting analysis; format: functional, cell-based; method in brief: as §1
[8] = biological target: Transcription factor E2F1 (Homo sapiens) (UniProt Q01094); experiment: Induction of E2F1 degradation in human NCI-H1975 cells at 0.1 uM after 12 to 24 hrs by Western blotting analysis; format: cell-based
Method in brief: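 Each cell line (16-HBE, 95D, L78, H1975, H460) treated with 0.1 μM largazole for indicated times. Lysates Western blotted for E2F1.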

[9] = biological target: Transcription factor E2F1 (Homo sapiens) (UniProt Q01094); experiment: Inhibition of E2F1 in human A549 cells assessed as downregulation of DHFR gene expression at 0.1 uM after 6 to 36 hrs by RT-PCR analysis; format: cell-based
Method in brief: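 A549 cells given 0.1 μM over a time course. RNA extracted and RT-PCR run with gene-specific primers. Bands quantified by densitometry and normalized to GAPDH.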

[10] = Cytotoxicity against human SPCA1 cells after 48 hrs by CCK-8 assay; format: functional, cell-based; conditions: SPCA1, 48 h
Method in brief: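 Cells treated with a range of largazole concentrations for 48 h. Proliferation read by CCK-8 assay; IC50 derived from the concentration series.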

[11] = system: NCI-H460; experiment: Cell cycle arrest in human NCI-H460 cells assessed as accumulation at G2 phase at 0.06 uM after 24 hrs by propidium iodide staining-based flow cytometric analysis (reference value: 9.5%); format: functional
[12] = system: A549; experiment: Upregulation of p21 protein expression in human A549 cells at 0.1 uM after 6 hrs by Western blotting analysis in presence of Hsp90 inhibitor 17-AAG; format: functional, cell-based
Method in brief: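 A549 cells treated 6 h with 0.1 μM, with or without 1 μM 17-AAG, then lysed and Western blotted. p21 quantified by densitometry and normalized to β-actin.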

[13] = biological target: Histone deacetylase 1 (Homo sapiens) (UniProt Q13547); conditions: A549, 0.01 to 1 uM
[14] = system: A549; experiment: Induction of apoptosis in human A549 cells assessed as effect on caspase-8 protein expression at 0.1 uM after 48 hrs by Western blotting analysis; format: functional, cell-based; method in brief: as §1
[15] = system: NCI-H460; experiment: Cell cycle arrest in human NCI-H460 cells assessed as accumulation at S phase at 0.06 uM after 24 hrs by propidium iodide staining-based flow cytometric analysis (reference value: 31.6%); format: functional
[16] = biological target: Transcription factor E2F1 (Homo sapiens) (UniProt Q01094); experiment: Induction of E2F1 degradation in human A549 cells at 0.1 uM after 12 hrs by Western blotting analysis in presence of proteasome inhibitor MG-132; format: cell-based
Method in brief: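 A549 cells pretreated 2 h with bortezomib (100 nM) or MG-132 (10 μM), then given largazole 0.1 μM for a further 12 h. Lysates Western blotted for E2F1.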

[17] = biological target: Transcription factor E2F1 (Homo sapiens) (UniProt Q01094); experiment: Induction of E2F1 ubiquitination in human A549 cells at 0.1 uM after 8 hrs by immunoprecipitation and Western blotting analysis; format: cell-based
Method in brief: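 Lysates of A549 cells given 0.1 μM largazole for 8 h were immunoprecipitated with anti-E2F1 and probed by Western blot with anti-ubiquitin.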

[18] = biological target: Histone deacetylase 1 (Homo sapiens) (UniProt Q13547); conditions: NCI-H460, 0.1 uM
[19] = system: A549; experiment: Effect on cyclin D1 protein expression in human A549 cells at 0.1 uM after 6 to 36 hrs by Western blotting analysis; format: functional, cell-based
Method in brief: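 A549 cells exposed to 0.1 μM largazole over a time course, lysed, and Western blotted for cyclin D1, CDK2, CDK4, p21 and p27.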

[20] = system: A549; experiment: Cell cycle arrest in human A549 cells assessed as accumulation at G2 phase at 0.1 uM after 24 hrs by propidium iodide staining-based flow cytometric analysis (reference value: 3.7%); format: functional

Transcription factor E2F1 (Homo sapiens), sequence (Q01094 whole entry): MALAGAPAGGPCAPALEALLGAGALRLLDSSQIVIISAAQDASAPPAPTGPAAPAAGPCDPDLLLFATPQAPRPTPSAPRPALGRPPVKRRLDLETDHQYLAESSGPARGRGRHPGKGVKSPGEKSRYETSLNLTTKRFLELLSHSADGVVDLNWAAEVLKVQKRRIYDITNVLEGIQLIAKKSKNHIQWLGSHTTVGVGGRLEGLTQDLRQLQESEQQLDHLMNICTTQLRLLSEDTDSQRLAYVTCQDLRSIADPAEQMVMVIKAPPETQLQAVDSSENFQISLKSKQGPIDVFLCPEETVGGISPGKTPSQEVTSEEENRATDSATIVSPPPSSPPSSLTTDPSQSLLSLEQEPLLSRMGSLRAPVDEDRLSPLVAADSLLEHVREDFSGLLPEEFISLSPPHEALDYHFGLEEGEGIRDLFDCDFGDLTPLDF
Histone deacetylase 1 (Homo sapiens), sequence (Q13547 whole entry): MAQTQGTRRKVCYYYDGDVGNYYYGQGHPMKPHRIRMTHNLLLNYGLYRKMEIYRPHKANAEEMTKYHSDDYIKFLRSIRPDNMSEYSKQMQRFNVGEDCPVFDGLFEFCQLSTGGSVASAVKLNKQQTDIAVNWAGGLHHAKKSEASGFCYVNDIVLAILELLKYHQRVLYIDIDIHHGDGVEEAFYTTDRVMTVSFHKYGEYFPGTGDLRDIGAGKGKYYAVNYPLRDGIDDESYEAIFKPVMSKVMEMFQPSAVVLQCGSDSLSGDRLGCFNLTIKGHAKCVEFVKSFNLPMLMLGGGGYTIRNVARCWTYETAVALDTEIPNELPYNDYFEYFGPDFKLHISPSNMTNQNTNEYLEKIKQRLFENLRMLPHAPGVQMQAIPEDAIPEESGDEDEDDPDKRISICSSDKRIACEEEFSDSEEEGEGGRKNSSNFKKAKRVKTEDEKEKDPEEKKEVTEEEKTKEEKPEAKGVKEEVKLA

Question: With `CCCCCCCC(=O)SCC/C=C/[C@@H]1CC(=O)NCc2nc(cs2)C2=N[C@@](C)(CS2)C(=O)N[C@@H](C(C)C)C(=O)O1` [LARGAZOLE] as the compound, how does the Activity [1] read?
Answer: Dose-dependent effect

Question: What about the Activity [2] of the same compound?
Answer: Active

Question: And the Activity [3]?
Answer: Active

Question: What about the “growth inhibition (GI)” value [4] of the same compound?
Answer: Active

Question: What about the Activity [5] of the same compound?
Answer: Active

Question: And the Activity [6]?
Answer: Active

Question: And the Activity [7]?
Answer: Active

Question: And the Activity [8]?
Answer: Active

Question: What about the inhibition [9] of the same compound?
Answer: Active

Question: And the IC50 [10]?
Answer: 140 nM

Question: And the Activity [11]?
Answer: 10.8%

Question: And the Activity [12]?
Answer: inactive

Question: And the inhibition [13]?
Answer: Active

Question: And the Activity [14]?
Answer: inactive

Question: What about the Activity [15] of the same compound?
Answer: 10.4%

Question: What about the Activity [16] of the same compound?
Answer: inactive

Question: And the Activity [17]?
Answer: Active

Question: And the inhibition [18]?
Answer: Active

Question: What about the Activity [19] of the same compound?
Answer: inactive

Question: What about the Activity [20] of the same compound?
Answer: 3.3%
